Active and inactive are the calls of the source. The calls are words filed in the database; no cut-off is given here.
Columns and labels:
[1] = biological target: T1, Serine/threonine-protein kinase PAK 4 (Homo sapiens, UniProt O96013); test: Inhibition of PAK4 (unknown origin) using substrate S2 after 60 mins by HTRF assay
Target sequence in this assay (O96013 whole entry): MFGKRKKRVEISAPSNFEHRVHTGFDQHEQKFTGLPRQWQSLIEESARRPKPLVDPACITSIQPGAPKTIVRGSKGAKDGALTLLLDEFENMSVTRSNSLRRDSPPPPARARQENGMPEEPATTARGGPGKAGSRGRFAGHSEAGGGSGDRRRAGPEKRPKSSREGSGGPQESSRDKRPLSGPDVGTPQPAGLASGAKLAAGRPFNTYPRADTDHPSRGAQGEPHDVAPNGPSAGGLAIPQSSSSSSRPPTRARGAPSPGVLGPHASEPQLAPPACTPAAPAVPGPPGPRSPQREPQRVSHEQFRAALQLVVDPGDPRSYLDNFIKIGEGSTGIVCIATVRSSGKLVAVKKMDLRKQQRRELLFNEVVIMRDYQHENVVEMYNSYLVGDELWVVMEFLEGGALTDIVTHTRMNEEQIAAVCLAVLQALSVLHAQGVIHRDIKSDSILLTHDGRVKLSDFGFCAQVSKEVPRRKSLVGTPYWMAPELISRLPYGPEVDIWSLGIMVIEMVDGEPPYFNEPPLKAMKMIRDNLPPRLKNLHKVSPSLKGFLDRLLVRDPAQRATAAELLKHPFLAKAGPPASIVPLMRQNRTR

[2] = tested on: A549; test: Induction of apoptosis in human A549 cells assessed as live cells at 1 uM after 72 hrs by Annexin-V/7AAD staining based flow cytometry (reference value: 93.98%); format: functional
[3] = tested on: A549; test: Induction of apoptosis in human A549 cells assessed as live cells at 5 uM after 72 hrs by Annexin-V/7AAD staining based flow cytometry (reference value: 93.98%); format: functional
[4] = tested on: A549; test: Anti-invasive activity against human A549 cells at 5 uM […] by crystal violet staining based matrigel invasion chamber assay; format: functional, cell-based
[5] = tested on: A549; test: Cell cycle arrest in human A549 cells assessed as accumulation at G2 phase at 1 uM after 72 hrs by propidium iodide staining based flow cytometry (reference value: 17.62%); format: functional
[6] = tested on: MCF7; test: Growth inhibition of human MCF7 cells after 72 hrs by CCK8 assay; format: functional, cell-based; conditions: MCF7, 72 h
Outline: (§1)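 Cells seeded in 96-well plates and exposed to various compound concentrations on the seeding day, cultured 72 h at 37 °C. Proliferation read by CCK-8.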

[7] = biological target: T1, Serine/threonine-protein kinase PAK 4; test: Inhibition of PAK4 in human A549 cells assessed as reduction in cofilin phosphorylation after 72 hrs by Western blot analysis; format: cell-based
Target sequence in this assay (O96013 whole entry, looked up): as the sequence (O96013 whole entry) above

[8] = tested on: A549; test: Induction of apoptosis in human A549 cells assessed as late apoptotic cells at 1 uM after 72 hrs by Annexin-V/7AAD staining based flow cytometry (reference value: 2.95%); format: functional
[9] = tested on: A549; test: Cell cycle arrest in human A549 cells assessed as accumulation at G2 phase at 5 uM after 72 hrs by propidium iodide staining based flow cytometry (reference value: 17.62%); format: functional
[10] = tested on: A549; test: Induction of apoptosis in human A549 cells assessed as necrotic cells at 5 uM after 72 hrs by Annexin-V/7AAD staining based flow cytometry (reference value: 0.65%); format: functional
[11] = tested on: A549; test: Induction of apoptosis in human A549 cells assessed as early apoptotic cells at 1 uM after 72 hrs by Annexin-V/7AAD staining based flow cytometry (reference value: […]); format: functional
[12] = tested on: HT-1080; test: Growth inhibition of human HT1080 cells after 72 hrs by CCK8 assay; format: functional, cell-based; conditions: HT-1080, 72 h; outline: as §1
[13] = tested on: A549; test: Cell cycle arrest in human A549 cells assessed as accumulation at S phase at 5 uM after 72 hrs by propidium iodide staining based flow cytometry (reference value: 37.39%); format: functional
[14] = tested on: A549; test: Induction of apoptosis in human A549 cells assessed as necrotic cells at 1 uM after 72 hrs by Annexin-V/7AAD staining based flow cytometry (reference value: 0.65%); format: functional
[15] = tested on: A549; test: Cell cycle arrest in human A549 cells assessed as accumulation at G1 phase at 5 uM after 72 hrs by propidium iodide staining based flow cytometry (reference value: 44.99%); format: functional
[16] = biological target: T1, Serine/threonine-protein kinase PAK 4; test: Inhibition of PAK4 phosphorylation in human A549 cells after 2 hrs by Western blot analysis; format: cell-based
Outline: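 A549 cells treated with indicated dose for 2 h, lysed in SDS sample buffer, resolved by 10% SDS-PAGE, transferred to nitrocellulose, probed for phospho-PAK4 and PAK4 (GAPDH loading control) with HRP-conjugated secondary antibodies, detected by enhanced chemiluminescence.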
Target sequence in this assay (O96013 whole entry, looked up): as the sequence (O96013 whole entry) above

[17] = biological target: T1, Serine/threonine-protein kinase PAK 4; test: Inhibition of PAK4 in human A549 cells assessed as reduction in LIMK1 phosphorylation after 72 hrs by Western blot analysis; format: cell-based
Target sequence in this assay (O96013 whole entry, looked up): as the sequence (O96013 whole entry) above

[18] = tested on: A549; test: Induction of apoptosis in human A549 cells assessed as early apoptotic cells at 5 uM after 72 hrs by Annexin-V/7AAD staining based flow cytometry (reference value: […]); format: functional
[19] = tested on: A549; test: Growth inhibition of human A549 cells after 72 hrs by CCK8 assay; format: functional, cell-based; conditions: A549, 72 h; outline: as §1
[20] = tested on: A549; test: Cell cycle arrest in human A549 cells assessed as accumulation at S phase at 1 uM after 72 hrs by propidium iodide staining based flow cytometry (reference value: 37.39%); format: functional
[21] = tested on: A549; test: Induction of apoptosis in human A549 cells assessed as late apoptotic cells at 5 uM after 72 hrs by Annexin-V/7AAD staining based flow cytometry (reference value: 2.95%); format: functional
[22] = tested on: A549; test: Antimigratory activity against human A549 cells at 5 uM […] by crystal violet staining based transwell chamber assay; format: functional, cell-based
[23] = tested on: A549; test: Cell cycle arrest in human A549 cells assessed as accumulation at G1 phase at 1 uM after 72 hrs by propidium iodide staining based flow cytometry (reference value: 44.99%); format: functional
[24] = tested on: A549; test: Induction of apoptosis in human A549 cells after 72 hrs by Annexin-V/7AAD staining based flow cytometry; format: functional, cell-based

O=C1Nc2ccc(C(=O)N[C@H](CO)c3ccc(F)cc3)cc2/C1=C/c1ccc[nH]1
IC50 ([1]; read-out: IC50): 54 nM

O=C1Nc2ccc(C(=O)NCCCO)cc2/C1=C/c1ccc[nH]1
IC50 ([1]; read-out: IC50): 3150 nM

O=C1Nc2ccc(C(=O)N[C@H](CO)c3ccc(Cl)cc3)cc2/C1=C/c1ccc[nH]1
IC50 ([1]; read-out: IC50): 391 nM

O=C1Nc2ccc(C(=O)N[C@H](CO)c3ccccc3)cc2/C1=C/c1ncc[nH]1
IC50 ([1]; read-out: IC50): 281 nM

O=C1Nc2ccc(C(=O)N[C@H](CCO)c3ccccc3)cc2/C1=C/c1ccc[nH]1
IC50 ([1]; read-out: IC50): 5010 nM

O=C1Nc2cc(Br)c(C(=O)N[C@H](CO)c3ccccc3)cc2/C1=C/c1ccc[nH]1
IC50 ([1]; read-out: IC50): 1200 nM

O=C1Nc2ccc(C(=O)NCCO)cc2/C1=C/c1ccc[nH]1
IC50 ([1]; read-out: IC50): 1260 nM

CC(C)[C@@H](CO)NC(=O)c1ccc2c(c1)/C(=C/c1ccc[nH]1)C(=O)N2
IC50 ([1]; read-out: IC50): 2350 nM

N#Cc1cc2c(cc1C(=O)N[C@H](CO)c1ccccc1)/C(=C/c1ccc[nH]1)C(=O)N2
IC50 ([1]; read-out: IC50): 1540 nM

O=C1Nc2ccc(C(=O)N[C@H](CO)c3ccccc3Cl)cc2/C1=C/c1ccc[nH]1
IC50 ([1]; read-out: IC50): 199 nM

Cn1nccc1-c1cc2c(cc1C(=O)N[C@H](CO)c1ccccc1)/C(=C/c1ccc[nH]1)C(=O)N2
IC50 ([1]; read-out: IC50): 1450 nM

O=C1Nc2ccc(C(=O)N[C@H](CO)c3ccccc3)cc2/C1=C/c1cccs1
IC50 ([1]; read-out: IC50): 1290 nM

O=C1Nc2ccc(C(=O)N[C@H](CO)c3ccccc3)cc2/C1=C/c1ccco1 (stereo in doubt)
IC50 ([1]; read-out: IC50): 802 nM

Cn1cc(-c2cc3c(cc2C(=O)N[C@H](CO)c2ccccc2)/C(=C/c2ccc[nH]2)C(=O)N3)cn1
IC50 ([1]; read-out: IC50): 1990 nM

Cc1cc(C)c(/C=C2\C(=O)Nc3ccc(C(=O)N[C@H](CO)c4ccccc4)cc32)[nH]1
Activity [2]: 70.56%
Activity [3]: 26.23%
Activity [4]: Active
Activity [5]: 24.37%
IC50 [6]: 2.11 µM
inhibition [7]: Dose-dependent effect
Activity [8]: 15.46%
Activity [9]: 33.75%
Activity [10]: 8.36%
Activity [11]: 8.44%
IC50 [12]: 6.77 µM
IC50 ([1]; read-out: IC50): 27 nM
IC50 ([1]; read-out: pIC50 (converted)): 27.5 nM
Activity [13]: 38.47%
Activity [14]: 5.14%
Activity [15]: 27.78%
inhibition [16]: Dose-dependent effect
inhibition [17]: Dose-dependent effect
Activity [18]: 32.18%
IC50 [19]: 830 nM
Activity [20]: 39.92%
Activity [21]: 33.22%
Activity [22]: Active
Activity [23]: 35.7%
Activity [24]: Dose-dependent effect

O=C1Nc2ccc(C(=O)N[C@H](CO)c3ccccc3)cc2/C1=C/c1ccn[nH]1
IC50 ([1]; read-out: IC50): 379 nM

O=C1Nc2ccc(C(=O)N[C@H](CO)c3ccccc3)cc2/C1=C/c1cnc[nH]1
IC50 [6]: 10.8 µM
IC50 [12]: 7.9 µM
IC50 [19]: 3700 nM

O=C1Nc2ccc(C(=O)N[C@H](CO)c3ccccc3)cc2/C1=C/c1ccc[nH]1
IC50 [6]: 6.56 µM
IC50 [12]: 0.98 µM
IC50 ([1]; read-out: IC50): 22 nM
IC50 ([1]; read-out: pIC50 (converted)): 21.9 nM
IC50 [19]: 2370 nM

CC(C)(C)[C@@H](CO)NC(=O)c1ccc2c(c1)/C(=C/c1ccc[nH]1)C(=O)N2
IC50 ([1]; read-out: IC50): 634 nM

O=C1Nc2ccc(C(=O)N[C@H](CO)Cc3ccccc3)cc2/C1=C/c1ccc[nH]1
IC50 ([1]; read-out: IC50): 304 nM

O=C1Nc2ccc(C(=O)N[C@H](CO)c3ccccc3)cc2C1=Cc1ccccn1
IC50 ([1]; read-out: IC50): > 10000 nM

O=C1Nc2cc(Cl)c(C(=O)N[C@H](CO)c3ccccc3)cc2/C1=C/c1ccc[nH]1
IC50 ([1]; read-out: IC50): 1420 nM

O=C1Nc2ccc(C(=O)N[C@@H](CO)c3ccccc3)cc2/C1=C/c1ccc[nH]1
IC50 ([1]; read-out: IC50): 3380 nM

O=C1Nc2cc(F)c(C(=O)N[C@H](CO)c3ccccc3)cc2/C1=C/c1ccc[nH]1
IC50 ([1]; read-out: IC50): 718 nM

Reference: ChEMBL document CHEMBL4033682, “Discovery of indolin-2-one derivatives as potent PAK4 inhibitors: Structure-activity relationship analysis, biological evaluation and molecular docking study” (Bioorg Med Chem, 2017)
